In brackets after ≈: the same amount, converted by molar mass. Activity calls are given as the source filed them. The calls are words filed in the database; no cut-off is given here.
Columns and labels:
Staphylococcus aureus [1] = assay: Disruption of membrane in Staphylococcus aureus isolate DM4001R assessed as increase in ATP leakage at 4 times MIC after 1 hr by ATP bioluminescent assay relative to control; type: functional
Outline: (§1)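 S. aureus DM4001 grown to exponential phase, washed three times in 20 mM PBS (pH 7), resuspended to OD600 0.2. Compound added, suspensions held 1 hour at 37 °C, then centrifuged. Supernatant mixed with luciferase/luciferin enzyme mix; extracellular ATP quantified by luminescence. Replicated.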

Staphylococcus aureus [2] = assay: Disruption of cytoplasmic membrane in Staphylococcus aureus isolate DM4001R at 2 times MIC after 3000 secs by SYTOX green dye based fluorescence assay; type: functional
Outline: (§2)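 Clinical S. aureus isolate DM4001R incubated with SYTOX Green plus compound; membrane permeabilization read as increased fluorescence intensity. Measurements replicated.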

Lipid bilayer [3] = assay: Induction of membrane damage in DOPC/cholesterol large unilamellar vesicles assessed as calcein leakage at compound to lipid ratio of 1:16 after 1 hr by fluorescence assay relative to control
Outline: (§3)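 100 nm calcein-loaded LUVs made by film hydration; lipid content set by total phosphorus assay. DOPC/cholesterol (3:1, w/w) mimics mammalian and DOPE/DOPG (3:1, w/w) bacterial membranes. Compound in DMF added at lipid-to-compound ratio 16 (6.25 µM compound), final DMF limited to 0.5%. Fluorescence monitored at ex 490/em 520 nm for 1 hour; replicated.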

Lipid bilayer [4] = assay: Induction of membrane damage in DOPE/DOPG large unilamellar vesicles assessed as calcein leakage at compound to lipid ratio of 1:16 after 1 hr by fluorescence assay relative to control; outline: as §3
[5] = Cytotoxicity against human corneal fibroblasts assessed as reduction in cell viability at 100 uM after 4 hrs by CytoTox-ONE reagent-based LDH assay; conditions: corneal fibroblast
Outline: (§4)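 Human corneal fibroblasts exposed to compound; cytotoxicity taken from LDH leakage, with cells treated with 1% triton X-100 as positive control. Measurements replicated.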

[6] = Cytotoxicity against human corneal fibroblasts assessed as reduction in cell viability up to 250 uM after 4 hrs by CytoTox-ONE reagent-based LDH assay relative to control; conditions: corneal fibroblast; outline: as §4
Staphylococcus aureus [7] = assay: Antibacterial activity against Staphylococcus aureus ATCC 29213 at 0.5 times MIC after 30 serial passages; type: functional
Outline: (§5)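 Serial-passage resistance selection in S. aureus ATCC29213. MIC was determined by CA-MHB broth macrodilution (2-fold dilutions, ~5×10^5 CFU/mL, 35 °C). Cells grown at 0.5× MIC were recovered and used to prepare the inoculum for the next MIC assay, with MIC change read after each 24 h/35 °C round. This was repeated for 17 passages, or 30 passages for one compound. Replicated.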

Staphylococcus aureus [8] = assay: Bactericidal activity against methicillin-resistant Staphylococcus aureus DM21455 assessed as log reduction in bacterial load at 2 times MIC after 30 mins by time kill assay; type: functional
Outline: (§6)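 MRSA DM21455 was taken from colonies on 18-22 h TSA plates and diluted to 10^5~10^6 CFU/mL in PBS. Cells were exposed to 0.5×, 1×, 2× and 4× MIC at 35 °C, with a PBS control. Samples were taken at 10 min, 30 min, 1, 2, 4 and 8 h, 10-fold diluted in PBS and plated on MHA. Colonies were counted after 24-48 h at 35 °C. Replicated.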

Staphylococcus aureus [9] = assay: Bactericidal activity against methicillin-resistant Staphylococcus aureus DM21455 assessed as log reduction in bacterial load at 4 times MIC after 10 mins by time kill assay; type: functional; outline: as §6
[10] = Solubility of the compound in water; type: physicochemical; conditions: buffer
Enterococcus hirae = assay: Antibacterial activity against Enterococcus hirae ATCC 9790 after 24 hrs by two fold dilution assay; type: functional; conditions: ATCC 9790, 24 h
Outline: (§7)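 Broth macro-dilution per CLSI in cation-adjusted Mueller-Hinton broth; compounds dissolved in DMF, diluted in PBS to 1000 µg/mL stock, then serial 2-fold dilutions in CA-MHB in tubes. Inoculum from 18-20 h TSA colonies (direct colony suspension), adjusted to about 5× 10^5 CFU/mL. MIC read after 24 h at 35 °C as lowest concentration with no visible growth; biological replicates.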

Enterococcus faecalis = assay: Antibacterial activity against Enterococcus faecalis ATCC 29212 after 24 hrs by two fold dilution assay; type: functional; conditions: ATCC 29212, 24 h; outline: as §7
Enterococcus faecium [11] = assay: Antibacterial activity against vancomycin A-resistant Enterococcus faecium VRE 1008 after 24 hrs by two fold dilution assay; type: functional; conditions: VRE 1008, 24 h
Outline: (§8)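 CLSI broth macrodilution in cation-adjusted Mueller-Hinton broth. Compounds were dissolved in DMF and diluted in PBS to a 1000 µg/mL stock, then serially 2-fold diluted in CA-MHB. The inoculum came from colonies on 18-20 h TSA plates (direct colony suspension), adjusted to ~5×10^5 CFU/mL. Incubation was 24 h at 35 °C. MIC is the lowest concentration with no visible growth versus control. Biological replicates.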

Enterococcus faecium [12] = assay: Antibacterial activity against vancomycin A-resistant Enterococcus faecium VRE 1007 after 24 hrs by two fold dilution assay; type: functional; conditions: VRE 1007, 24 h; outline: as §8
Enterococcus faecium [13] = assay: Antibacterial activity against vancomycin A-resistant Enterococcus faecium VRE 1006 after 24 hrs by two fold dilution assay; type: functional; conditions: VRE 1006, 24 h; outline: as §8
Staphylococcus aureus [14] = assay: Antibacterial activity against methicillin-resistant Staphylococcus aureus ATCC BAA-38 after 24 hrs by two fold dilution assay; type: functional; conditions: ATCC BAA-38, 24 h; outline: as §8
Staphylococcus aureus [15] = assay: Antibacterial activity against methicillin-resistant Staphylococcus aureus ATCC 700699 after 24 hrs by two fold dilution assay; type: functional; conditions: Mu50, 24 h; outline: as §8
Staphylococcus aureus [16] = assay: Antibacterial activity against methicillin-resistant Staphylococcus aureus ATCC 43300 after 24 hrs by two fold dilution assay; type: functional; conditions: ATCC 43300, 24 h; outline: as §8
Staphylococcus aureus [17] = assay: Antibacterial activity against methicillin-resistant Staphylococcus aureus DB57964 after 24 hrs by two fold dilution assay; type: functional; conditions: DB57964, 24 h; outline: as §8
Staphylococcus aureus [18] = assay: Antibacterial activity against methicillin-resistant Staphylococcus aureus DB68004 after 24 hrs by two fold dilution assay; type: functional; conditions: DB68004, 24 h; outline: as §8
Staphylococcus aureus [19] = assay: Antibacterial activity against methicillin-resistant Staphylococcus aureus DB6506 after 24 hrs by two fold dilution assay; type: functional; conditions: DB6506, 24 h; outline: as §8
Staphylococcus aureus [20] = assay: Antibacterial activity against methicillin-sensitive Staphylococcus aureus ATCC 29737 after 24 hrs by two fold dilution assay; type: functional; conditions: ATCC 29737, 24 h; outline: as §8
Staphylococcus aureus [21] = assay: Antibacterial activity against methicillin-sensitive Staphylococcus aureus ATCC 6538 after 24 hrs by two fold dilution assay; type: functional; conditions: ATCC 6538, 24 h; outline: as §8
Staphylococcus aureus [22] = assay: Antibacterial activity against methicillin-sensitive Staphylococcus aureus ATCC 29213 after 24 hrs by two fold dilution assay; type: functional; conditions: ATCC 29213, 24 h; outline: as §8
Staphylococcus aureus [23] = assay: Antibacterial activity against methicillin-sensitive Staphylococcus aureus DM4400R after 24 hrs by two fold dilution assay; type: functional; outline: as §8
Staphylococcus aureus [24] = assay: Antibacterial activity against methicillin-sensitive Staphylococcus aureus DM4299 after 24 hrs by two fold dilution assay; type: functional; conditions: DM4299, 24 h; outline: as §8
Staphylococcus aureus [25] = assay: Antibacterial activity against methicillin-sensitive Staphylococcus aureus DM4583R after 24 hrs by two fold dilution assay; type: functional; outline: as §8
Bacillus cereus = assay: Antibacterial activity against Bacillus cereus ATCC 11778 after 24 hrs by two fold dilution assay; type: functional; conditions: ATCC 11778, 24 h; outline: as §7
Staphylococcus aureus [26] = assay: Antibacterial activity against methicillin-resistant Staphylococcus aureus DM 9808R after 24 hrs by two fold dilution assay; type: functional; outline: as §8
Staphylococcus aureus [27] = assay: Antibacterial activity against methicillin-resistant Staphylococcus aureus DM 21455 after 24 hrs by two fold dilution assay; type: functional; conditions: DM 21455, 24 h; outline: as §8
Staphylococcus aureus [28] = assay: Antibacterial activity against Staphylococcus aureus DM 4001R after 24 hrs by two fold dilution assay; type: functional; outline: as §8
Staphylococcus aureus [29] = assay: Antibacterial activity against Staphylococcus aureus ATCC 700699 infected in C57BL6 mouse cornea assessed as decrease in number of viable bacteria at 0.5% administered topically at 2 hrs interval for 4 times starting on day 1 post infection measured post last dose relative to control; type: functional, Mu50
Staphylococcus aureus [30] = assay: Antibacterial activity against Staphylococcus aureus ATCC 29213 infected in C57BL6 mouse cornea assessed as decrease in number of viable bacteria at 0.5% administered topically at 2 hrs interval for 4 times starting on day 1 post infection measured post last dose relative to control; type: functional
Staphylococcus aureus [31] = assay: Antibacterial activity against Staphylococcus aureus ATCC 29213 at 0.5 times MIC after 17 serial passages; type: functional; outline: as §5
Staphylococcus aureus [32] = assay: Bactericidal activity against methicillin-resistant Staphylococcus aureus DM21455 assessed as log reduction in bacterial load at 2 times MIC after 2 hrs by time kill assay; type: functional; outline: as §6
Staphylococcus aureus [33] = assay: Disruption of membrane in Staphylococcus aureus isolate DM4001R assessed as […] in ATP leakage at 200 ug/ml after 1 hr by ATP bioluminescent assay relative to control; type: functional; set-up: scale not given: the % may be the effect or the level left; outline: as §1
Staphylococcus aureus [34] = assay: Disruption of cytoplasmic membrane in Staphylococcus aureus isolate DM4001R at 100 ug/ml after 3000 secs by SYTOX green dye based fluorescence assay; type: functional; outline: as §2

SMILES | Activity (Staphylococcus aureus [1]) | Activity (Staphylococcus aureus [2]) | Activity (Lipid bilayer [3]) | Activity (Lipid bilayer [4]) | Activity [6] | log(activity) (Staphylococcus aureus [9]) | solubility [10] | MIC (Enterococcus hirae) | MIC (Enterococcus faecalis) | MIC (Enterococcus faecium [11]) | MIC (Enterococcus faecium [12]) | MIC (Enterococcus faecium [13]) | MIC (Staphylococcus aureus [14]) | MIC (Staphylococcus aureus [15]) | MIC (Staphylococcus aureus [16]) | MIC (Staphylococcus aureus [17]) | MIC (Bacillus cereus) | MIC (Staphylococcus aureus [26]) | MIC (Staphylococcus aureus [27]) | MIC (Staphylococcus aureus [28]) | also measured
COC(=O)[C@H](CCCNC(=N)N)NC(=O)[C@H](CCCNC(=N)N)NC(=O)COc1cc(OCC=C(C)C)cc2oc3cc(OCC=C(C)C)cc(OCC(=O)N[C@@H](CCCNC(=N)N)C(=O)N[C@@H](CCCNC(=N)N)C(=O)OC)c3c(=O)c12 | 66.4% | Active | < 20% | 63.3% | 27.4% | 3 | Soluble | 6.25 µg/mL (≈ 5.36 µM) | 6.25 µg/mL (≈ 5.36 µM) | 3.13 µg/mL (≈ 2.69 µM) | 1.56 µg/mL (≈ 1.34 µM) | 1.56 µg/mL (≈ 1.34 µM) | 3.13 µg/mL (≈ 2.69 µM) | 1.56 µg/mL (≈ 1.34 µM) | 1.56 µg/mL (≈ 1.34 µM) | 1.56 µg/mL (≈ 1.34 µM) | 3.13 µg/mL (≈ 2.69 µM) | 3.13 µg/mL (≈ 2.69 µM) | 3.13 µg/mL (≈ 2.69 µM) | 1.56 µg/mL (≈ 1.34 µM) | Activity [5]: Non-Toxic; Activity (Staphylococcus aureus [7]): Active; log(activity) (Staphylococcus aureus [8]): 3; MIC (Staphylococcus aureus [18]): 1.56 µg/mL (≈ 1.34 µM); MIC (Staphylococcus aureus [19]): 1.56 µg/mL (≈ 1.34 µM); MIC (Staphylococcus aureus [20]): 1.56 µg/mL (≈ 1.34 µM); MIC (Staphylococcus aureus [21]): 1.56 µg/mL (≈ 1.34 µM); MIC (Staphylococcus aureus [22]): 3.13 µg/mL (≈ 2.69 µM); MIC (Staphylococcus aureus [23]): 3.13 µg/mL (≈ 2.69 µM); MIC (Staphylococcus aureus [24]): 1.56 µg/mL (≈ 1.34 µM); MIC (Staphylococcus aureus [25]): 3.13 µg/mL (≈ 2.69 µM)
COC(=O)[C@H](CCCNC(=N)N)NC(=O)COc1cc(OCC=C(C)C)cc2oc3cc(OCC=C(C)C)cc(OCC(=O)N[C@@H](CCCNC(=N)N)C(=O)OC)c3c(=O)c12 | 59.6% | Active | < 20% | 58.7% | Non-Toxic | 3 | Soluble | 6.25 µg/mL (≈ 7.33 µM) | 3.13 µg/mL (≈ 3.67 µM) | 6.25 µg/mL (≈ 7.33 µM) | 6.25 µg/mL (≈ 7.33 µM) | 6.25 µg/mL (≈ 7.33 µM) | 3.13 µg/mL (≈ 3.67 µM) | 3.13 µg/mL (≈ 3.67 µM) | 1.56 µg/mL (≈ 1.83 µM) | 1.56 µg/mL (≈ 1.83 µM) | 3.13 µg/mL (≈ 3.67 µM) | 0.78 µg/mL (≈ 0.914 µM) | 1.56 µg/mL (≈ 1.83 µM) | 0.78 µg/mL (≈ 0.914 µM) | Activity (Staphylococcus aureus [29]): 92.8%; Activity (Staphylococcus aureus [30]): 98.5%; Activity (Staphylococcus aureus [31]): Active; log(activity) (Staphylococcus aureus [32]): 3; MIC (Staphylococcus aureus [18]): 3.13 µg/mL (≈ 3.67 µM); MIC (Staphylococcus aureus [19]): 1.56 µg/mL (≈ 1.83 µM); MIC (Staphylococcus aureus [20]): 0.78 µg/mL (≈ 0.914 µM); MIC (Staphylococcus aureus [21]): 0.78 µg/mL (≈ 0.914 µM); MIC (Staphylococcus aureus [22]): 3.13 µg/mL (≈ 3.67 µM); MIC (Staphylococcus aureus [23]): 0.78 µg/mL (≈ 0.914 µM); MIC (Staphylococcus aureus [24]): 3.13 µg/mL (≈ 3.67 µM); MIC (Staphylococcus aureus [25]): 1.56 µg/mL (≈ 1.83 µM)
O=c1c2c(O)cc(O)cc2oc2cc(O)cc(O)c12 |  |  | < 20% | 11.7% |  |  |  |  |  |  |  |  |  |  |  |  | > 50 µg/mL | > 50 µg/mL | > 50 µg/mL | > 50 µg/mL | Activity (Staphylococcus aureus [33]): 6.9%; Activity (Staphylococcus aureus [34]): inactive
